Measured values from ChEMBL document CHEMBL4138044, “Withaferin A induces cell death and differentiation in multiple myeloma cancer stem cells” (Medchemcomm, 2017).

Columns and labels:
[1] = Antiproliferative activity against human […] cells after 72 hrs by XTT assay; assay type: functional, cell-based
Procedure, shortened: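 RPMI 8226 cells in RPMI 1640 with 10% FBS, plated at 15 000 cells/well and treated immediately with 0–10 μM WFA for 72 h. XTT added for 4 h. Growth as absorbance relative to vehicle control ×100. IC50 fitted from at least five concentrations; mean of three independent experiments ± SEM.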

[2] = tested on: Multiple myeloma cancer stem cell; test: Antiproliferative activity against human multiple myeloma cancer stem cells after 72 hrs by MTT assay; assay type: functional, cell-based
Procedure, shortened: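 MM-CSCs plated at 5000 cells/well and allowed to adhere 24 h, then exposed to 0–10 μM WFA for 72 h. MTT added for 2 h. Growth taken as absorbance relative to vehicle-control wells ×100. IC50 fitted from at least five concentrations; mean of three independent experiments ± SEM.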

For `C[C@@H]1C[C@H]2[C@@H]3CCC4=CC(=O)C=C[C@]4(C)[C@@]3(F)[C@@H](O)C[C@]2(C)[C@@]1(O)C(=O)CO` [DEXAMETHASONE], which IC50 [1] is on record?
Its IC50 is 7.8 nM.

And the IC50 [2]?
The IC50 was > 100000 nM.
